# Measured values of several laboratories.
# Target: Ephrin type-B receptor 2 (EPHB2, Homo sapiens, UniProt P29323)
# Residues used in one study (P29323 19-1055): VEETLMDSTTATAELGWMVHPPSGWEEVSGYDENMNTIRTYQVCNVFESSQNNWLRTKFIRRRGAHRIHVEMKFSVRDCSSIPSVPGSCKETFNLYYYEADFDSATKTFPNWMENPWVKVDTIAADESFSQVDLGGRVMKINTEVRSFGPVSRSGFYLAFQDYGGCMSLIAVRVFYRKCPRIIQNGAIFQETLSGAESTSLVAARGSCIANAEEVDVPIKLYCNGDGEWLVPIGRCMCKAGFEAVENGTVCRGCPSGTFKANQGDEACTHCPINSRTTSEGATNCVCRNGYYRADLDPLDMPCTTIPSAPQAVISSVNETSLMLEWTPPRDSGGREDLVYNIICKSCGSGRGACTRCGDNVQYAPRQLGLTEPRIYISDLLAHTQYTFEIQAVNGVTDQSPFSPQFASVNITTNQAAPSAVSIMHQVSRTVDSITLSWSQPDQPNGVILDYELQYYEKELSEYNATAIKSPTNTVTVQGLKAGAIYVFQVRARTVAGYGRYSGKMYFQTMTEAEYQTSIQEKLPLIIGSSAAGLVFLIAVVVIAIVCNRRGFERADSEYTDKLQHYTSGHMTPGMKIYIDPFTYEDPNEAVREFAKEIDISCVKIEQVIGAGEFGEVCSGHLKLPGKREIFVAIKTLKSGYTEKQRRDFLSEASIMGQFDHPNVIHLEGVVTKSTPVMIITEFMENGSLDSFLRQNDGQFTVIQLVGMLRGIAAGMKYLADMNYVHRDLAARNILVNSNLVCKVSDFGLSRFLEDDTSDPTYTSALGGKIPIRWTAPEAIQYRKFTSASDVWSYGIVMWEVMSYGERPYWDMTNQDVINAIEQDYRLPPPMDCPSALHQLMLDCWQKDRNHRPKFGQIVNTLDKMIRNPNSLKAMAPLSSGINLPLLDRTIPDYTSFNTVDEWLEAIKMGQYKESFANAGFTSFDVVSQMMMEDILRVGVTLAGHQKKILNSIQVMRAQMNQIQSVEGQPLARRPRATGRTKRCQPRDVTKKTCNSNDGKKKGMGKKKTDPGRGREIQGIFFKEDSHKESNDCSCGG
Compound,test,conditions,remaining binding [%]
C[C@@H]1CCN(c2nccc(-c3cnn4ncccc34)n2)C1,binding,1 µM,100
Nc1ncc2c(n1)-c1c([nH]c3ccc(C#CC4CC4)cc13)CCCC2,"binding, competition with immobilised ligand",1 µM,90
COCCOc1nc(-c2ccc(Cl)nc2)nc2c1CN(C(=O)c1ncn3ccccc13)CC2,"cell-free assay, competition with immobilised ligand",0.1 µM,79
O=C(NCCCN1CCOCC1)c1ccc(Nc2nccc(-c3cc4ccccc4s3)n2)cc1,"binding, competition with immobilised ligand",1 µM,98
C[C@@H]1CN(c2cc(-c3n[nH]c4ccc(OC5(C)CC5)cc34)ncn2)C[C@H](C)O1,"cell-free assay, competition with immobilised ligand",0.1 µM,90
CN(C)c1nccc(-c2cnc3ncccn23)n1,binding,1 µM,92
FC(F)(F)Oc1cccc(-c2cnc3ccc(-c4ccncc4)nn23)c1,"cell-free assay, competition with immobilised ligand",5 µM,96
Cn1cc(Cl)c2c(Oc3c(F)cc(Nc4cc(Cl)nc(N)n4)cc3F)ccnc21,"cell-free assay, competition with immobilised ligand",0.1 µM,100
CN(CCCC(F)(F)F)c1nccc(-c2cnn3ncccc23)n1,binding,1 µM,84
Cc1nccc(COC(=O)N2C[C@@H]3[C@@H](CNC(=O)c4ccc5[nH]nnc5c4)[C@@H]3C2)n1,"cell-free assay, competition with immobilised ligand",1 µM,100
O=C(NCCCN1CCOCC1)c1ccc(Nc2ncc(Cl)c(-c3ccc(Cl)s3)n2)cc1,"binding, competition with immobilised ligand",1 µM,100
CCN1CCN(Cc2ccc(C(=O)Nc3ccc(C)c(Oc4ccc5c(c4)CC(=O)N5)c3)cc2C(F)(F)F)CC1,"binding, competition with immobilised ligand",1 µM,100
Cc1nc(Cc2cccc(C(F)(F)F)c2)sc1-c1ccc(C(N)=O)nc1,"cell-free assay, competition with immobilised ligand",1 µM,86
N[C@@H]1CCN(c2nccc(-c3cnn4ncccc34)n2)C1,binding,1 µM,100
O=C(Nc1c[nH]nc1C(=O)NC1CCNCC1)c1cc(F)cc(F)c1,"binding, competition with immobilised ligand",1 µM,100
COc1cnc(Nc2cccc(S(N)(=O)=O)c2)nc1N1CCN(c2ccccc2)CC1,"binding, competition with immobilised ligand",1 µM,100
COc1ccc2c(c1)O[C@@H](c1ccc(OC)c(OC)c1)C[C@H]2NC(=O)C1(c2ccc3c(c2)OC(F)(F)O3)CC1,"cell-free assay, competition with immobilised ligand",1 µM,100
CN(C)c1nccc(-c2cnn3ncccc23)n1,binding,1 µM,71
